Sampled rows, rich in hits. Any-hit rate of the full collection: about 3%.
Glyco luc inh – N-linked glycosylation inhibition; D54 ERlucT glycosylation luciferase reporter, 24 h; percent of 100 nM tunicamycin response; reporter increase, % at 12.5 µM; actives 0.23% (n = 360,000);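 active = mean luciferase reporter signal, scaled so untreated is 0 and the glycosylation-blocking control 100, at or above a set limit in every replicate; inconclusive = mean reaches the limit but not every replicate does; inactive = mean below the limit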;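 note: luciferase carries N-glycosylation sites so blocking glycosylation raises the light; 0% = median of neutral control wells and 100% = median of 100 nM tunicamycin wells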
CaV13 FRET inh – Disruptors of the CACNA1D IQ motif to Ca2+-dependent inactivation inhibitor domain association, primary screening, Förster resonance energy transfer in intact living …; actives 0.098% (n = 340,000); HEK cells, CFP/YFP FRET ICDI-IQ, plate reader, 10 min; percent FRET-ratio fall versus neutral wells; inhibition, % at 12.3 µM; AID 743397;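 active = mean replicate inhibition of at least 30% and at least 1% of replicates passing that level; inconclusive = only one of the two criteria is met; inactive = neither criterion is met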;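 note: 0% = median of the neutral control wells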
PfHsp90 yeast 2 – inhibits growth of yeast expressing Plasmodium falciparum Hsp90; S. cerevisiae expressing PfHsp90, BacTiter-Glo ATP, 48 h; yeast lacking PDR1 and PDR3 efflux regulators; inhibition, % at 9.4 µM; actives 0.32% (n = 310,000); AID 504621;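 active = every replicate shows inhibition above about 80%, whatever the replicate mean, limit read from the data; inconclusive = mean inhibition reaches the set limit but some replicate falls short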;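 note: 0% = DMSO neutral controls and 100% = 20 µM radicicol positive controls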
HSF-1 act – increases HSF-1 driven luciferase reporter signal | NIH3T3-HGL HSF-1 luciferase reporter, MG132, 8 h; 100% = twice DMSO control signal | activation, % at 9 µM | AID 504408 | actives 1.7% (n = 300,000);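 active = mean replicate activation of at least 50% with a set share of replicates each reaching 50%; inconclusive = only one of those two conditions met; inactive = mean below 50% and too few replicates reaching it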;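 note: 0% = median of the neutral control wells and 100% = twice that signal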
PvdQ acylase – P. aeruginosa PvdQ acylase inhibition; purified PvdQ acylase, fluorescence plate reader; inhibition, % at 10 µM; actives 0.063% (n = 340,000); in the data active = inhibition above about 30%, passing the limit was not always enough; inconclusive = no clear call, values can overlap the other calls;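 note: 0% = vehicle neutral wells and 100% = reference inhibitor wells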
T cruzi inh – blocks replication of Trypanosoma cruzi. T. cruzi beta-gal in NIH3T3, luminescence, 90 h. inhibition, % (test concentration not listed). actives 1.4% (n = 300,000). AID 1885;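 active = mean inhibition across valid replicates above about 55%, limit read from the data; inconclusive = mean below that limit but half or more replicates reach it; inactive = mean below it, under half of replicates reach it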;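 note: signal also drops with host cell toxicity which is not excluded here; 0% = plate median of DMSO wells and 100% = zero luminescence signal; higher percent means less beta-gal luminescence so fewer parasites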
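compound dosing = single 50 nL compound addition per well in DMSO | material = NIH/3T3 host cells with β-galactosidase reporter T. cruzi | input = 5,000 host fibroblasts per well | timing = ≥90 h infection period, 3 h prior cell attachment | read-out basis = percent inhibition of parasite-derived β-gal signal | detection = GalScreen β-gal luminescence, detergent lysis, 60 min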
The depositor's hits bear a star; ? = inconclusive; . = not tested or not shown.

SMILES | Glyco luc inh | CaV13 FRET inh | PfHsp90 yeast 2 | HSF-1 act | PvdQ acylase | T cruzi inh
C=CCn1c(O)c(N=NC(=S)Nc2ccc(OC)cc2)c2ccccc21 | 5 | -5 | -66 | -2 | 3 | 43
Cc1cc(-c2sccc2Br)nc(-n2cccc2)n1 | -1 | 7 | -24 | 72* | -7 | -1
COc1ccc(Cl)cc1Nc1nc(-c2cccnc2)cs1 | 1 | -4 | -14 | 20 | -8 | 56*
C[C@@H]1CN([C@@H](C)CO)C(=O)CCCn2nncc2CO[C@H]1CN(C)Cc1cccc(C(F)(F)F)c1 | 1 | -10 | . | . | . | .
CCN(CC)C(=O)COc1ccc(C=O)cc1OC | 1 | -5 | -8 | 75* | 7 | 12
Cc1cc(NC(=O)c2ccc(Br)c([N+](=O)[O-])c2)no1 | -1 | 4 | -8 | 7 | 64* | 2
Cc1ccc(OCCn2c(=O)oc3ccc(C)cc32)cc1 | -4 | 6 | -5 | 14 | 7 | 0
CCOC(=O)C1=CCN(S(C)(=O)=O)C1c1ccc(Cl)cc1 (centres undefined) | . | -4 | . | . | . | .
Cc1[nH]n2c(=O)cc(C(C)C)nc2c1-c1ccccc1 | 2 | -6 | 8 | 6 | -1 | -7
Clc1ccc(SCCOCCN2CCOCC2)cc1 | 0 | -1 | 0 | 3 | -2 | 57*
C[C@H](O)[C@@H]1CN2CCc3ccc(-c4ccc5c(c4)OCO5)cc3[C@@H]2C[C@@H]1N(C)C(=O)NC1CCCCC1 | . | -3 | . | . | . | .
C#CCN1CC(COCCCC)Oc2cccc(Oc3ccc(C(C)(C)C)c(C)c3)c2S1(=O)=O (centres undefined) | . | -8 | . | . | . | .
CCc1cccc(NC(=O)c2cc(S(=O)(=O)N(C)C)ccc2N2CCCC2)c1 | 39* | -2 | 4 | 3 | -9 | 18
COc1ccc(NC(=O)c2cc(C3CCCCN3C(=O)OCc3ccccc3)on2)c(C)c1 (centres undefined) | -5 | -5 | . | . | . | .
O=C(NCCc1c[nH]c2ccccc12)c1ccc([N+](=O)[O-])o1 | -1 | -10 | . | . | . | .
c1ccc(SCc2nc3ccccc3[nH]2)cc1 | -2 | . | -42 | 38 | -11 | -6
Cc1ccc(S(=O)(=O)NCC(c2ccccc2)N2CCN(CCC#N)CC2)cc1 (centres undefined) | -1 | -6 | -6 | -42 | -8 | 9
COc1ccc(Cn2c(SCc3cc(C)ccc3C)nc3cc(OC)c(OC)cc3c2=N)cc1 | -19 | -9 | . | 9 | -11 | 59*
Cc1cc(C(C)(C)C)ccc1OCCOCCN1CCCC1 | -3 | -4 | 3 | 5 | -5 | 55*
CCN(CC)c1ccc(/C=C2\C(=O)N(c3nnc(C)c(=O)[nH]3)N=C2C)cc1 | 43* | -13 | 19 | 3 | -3 | 3
O=C(NCc1ccccc1)C(c1ccco1)N1CCN(CCN2CCOCC2)CC1 (centres undefined) | . | -4 | . | . | . | .
COc1ccccc1/C=C/C(=O)NC(=S)Nc1ccccn1 | -2 | -6 | 3 | 65* | -2 | 0
C=CCNCCOCCSc1ccc(Cl)cc1 | -5 | -3 | 15 | 52* | -19 | 39
O=C1N(c2ccccc2)c2ccccc2[C@]12C[C@H](O)CO2 | . | -6 | . | . | . | .
O=C(Nc1cc(C(F)(F)F)ccc1F)C1Cc2c(-c3ccccc3Oc3ccccc3)ccnc2O1 (centres undefined) | -6 | -10 | . | . | . | .
SMILES | Glyco luc inh | CaV13 FRET inh | PfHsp90 yeast 2 | HSF-1 act | PvdQ acylase | T cruzi inh
COc1ccccc1CCn1cnc(Cc2ccccc2)c1C(C)C | . | -9 | . | . | . | .
CCOc1cccc(C=NNc2nc(=O)cc(C(=O)OC)s2)c1O | . | -12 | . | . | . | .
COc1ccc2c(c1)c(C(=O)CNc1nc(C)cs1)c(C)n2C | 3 | . | 26 | 61* | -13 | 21
Cc1cc(C(=O)O)ccc1-n1c(C)cc(/C=C(/C#N)C(=O)Nc2ccccc2)c1C | 0 | 6 | -3 | 5 | 16 | 2
CCNC(=O)C1(C)CCN(C(=O)c2ccc(C#N)cc2)C1 (centres undefined) | 0 | -10 | . | . | . | .
Oc1c(N=NC(=S)Nc2ccccc2F)c2ccccc2n1Cc1ccccc1F | -2 | -7 | -10 | -9 | -1 | 88*
Cn1c2ccccc2c2cc([N+](=O)[O-])ccc21 | 2 | -16 | -26 | 17 | -8 | 12
CCCCN(CC)CCNC(=O)c1cn(C)c(=O)c2c1c1ccccc1n2C | -3 | -18 | 8 | 12 | -7 | 5
O=C(O)c1ccc(N/N=C/c2ccc(-c3cccc(Cl)c3)o2)cc1 | 4 | -1 | 104* | -8 | -13 | -38
O=C1C(Cl)=C(NCCCO)C(=O)c2ccccc21 | 0 | -1 | -3 | 17 | 13 | -15
Cc1cc2nc(NC(=O)C3(C)CCCN(C(C)C)C3)[nH]c2cc1C (centres undefined) | -2 | -2 | . | . | . | .
C[C@@H]1CN(c2ccc(N3CCNC[C@@H]3C)cc2C#N)C[C@H](C)O1 | . | -8 | . | . | . | .
O=C(NNc1nc2ccc(F)cc2s1)c1cccc(F)c1 | -4 | -3 | -31 | 42 | -2 | 67*
CSS(=O)(=O)c1cccc2cccnc12 | 1 | -5 | 10 | 78* | 0 | 16
COc1cccc(S(=O)(=O)N(C)C[C@H]2Oc3ncc(Br)cc3C(=O)N([C@@H](C)CO)C[C@@H]2C)c1 | 1 | -7 | . | . | . | .
Cc1cc(Nc2cccc([N+](=O)[O-])c2)n2c(nc3ccccc32)c1C#N | -10 | -6 | -16 | 41 | -11 | 76*
CNC(=O)C[C@H]1C(=O)N(CCc2ccccc2)C[C@@H]1Cc1ccccc1 | 1 | -5 | . | . | . | .
O=C(/C=C/c1ccco1)NC(=S)Nc1ccccn1 | 1 | -3 | . | 58* | 3 | -3
C[C@@H]1CN([C@H](C)CO)C(=O)CCCn2cc(nn2)CO[C@H]1CN(C)C(=O)Nc1ccc2c(c1)OCO2 | 1 | -5 | . | . | . | .
CC1CCc2c(sc(NC(=O)CSc3nnc(-c4ccccc4)o3)c2C#N)C1 (centres undefined) | 1 | -6 | -4 | 53* | 3 | 2
O=C(/C=C/c1ccc(F)cc1)NC(=S)NNC(=O)c1cnccn1 | -9 | -5 | 108* | 12 | 2 | ?
C=CCc1cc(Cl)ccc1OCCNCCN1CCOCC1 | -1 | -6 | 6 | -2 | -5 | 73*
CN(C)S(=O)(=O)c1cccc(C(=O)N=C2N=C3C=CC(Cl)=CN3Cc3ccccc32)c1 | -1 | -2 | 0 | 60* | 4 | -17

From PubChem BioAssay
